Results collected from several papers.
Lines come from different studies, so protocols differ.
Target: Serine/threonine-protein kinase PAK 6 (PAK6, Homo sapiens, UniProt Q9NQU5)

CCN(CC)CCNC(=O)c1c(C)[nH]c(/C=C2\C(=O)Nc3ccc(F)cc32)c1C  inhibition (enzyme activity; inhibitor; 0.3 µM): -11%
CCCOc1ccc(OC)c(F)c1C(=O)c1ccc(C(=O)N[C@@H]2CNC[C@H]2NC(=O)c2ccc3[nH]ncc3c2)cc1  remaining activity (enzyme activity; inhibitor; 10 µM): 68%
CCN(CC)c1ccc(C2=NNC(=O)CC2C)cc1[N+](=O)[O-] (centres unmarked)  remaining activity (enzyme activity; inhibitor; 10 µM): 126%
Cc1ccc(C(=O)NCc2ccsc2)cc1C#Cc1cn(C(C)C)c2ncnc(N)c12  activity vs control (enzyme activity; inhibitor; 1 µM): 108%
O=C1CCc2cc(Nc3cc(OC4CCOCC4)c([N+](=O)[O-])cc3Cl)ccc2N1  remaining binding (cell-free assay; competition with immobilised ligand; 1 µM): 86%
Nc1nc(Nc2ccc(S(N)(=O)=O)cc2)nn1C(=O)c1c(F)cccc1F  remaining signal (cell-free assay; 0.5 µM): 101%
O=C(O)[C@@H]1[C@@H](Cn2nnc3ccccc3c2=O)CC[C@H]1C(=O)c1ccc(OCCC2CCOCC2)cc1  remaining binding (cell-free assay; competition with immobilised ligand; 1 µM): 99%
COc1cc2ncnc(Nc3ccc(Oc4ccccc4)c(C)c3C)c2cc1OC  inhibition (enzyme activity; inhibitor; 1 µM): -6%
Cc1ccc(Nc2nccc(N(C)c3ccc4c(C)n(C)nc4c3)n2)cc1S(N)(=O)=O  remaining signal (cell-free assay; inhibitor; 0.5 µM): 105%
CNC(=O)c1ccc(Nc2ncc(C(F)(F)F)c(NCc3nccnc3N(C)S(C)(=O)=O)n2)cc1  remaining binding (cell-free assay; competition with immobilised ligand; 0.1 µM): 100%
COc1cc(Nc2cnc(C#N)c(O[C@H](C)CN(C)C)n2)ncc1-c1cnn(C)c1  remaining activity (enzyme activity; inhibitor; radiometric; 1 µM): 77%
Nc1nc(NC2CCCCC2)sc1C(=O)c1ccccc1  remaining activity (enzyme activity; inhibitor; 10 µM): 93%
Cc1sc(C(=O)NC2COC2)cc1-n1cc(NC(=O)Nc2c(F)cccc2Cl)cn1  remaining activity (enzyme activity; inhibitor; 10 µM): 99.9%
CCc1ccccc1C(=O)Nc1n[nH]c2c(C)c(F)c(C3C(C#N)=C(C)N(C)C(C)=C3C#N)cc12  remaining binding (cell-free assay; competition with immobilised ligand; 1 µM): 93%
FC(F)(F)Oc1cccc(-c2cnc3ccc(-c4ccncc4)nn23)c1  activity vs control (enzyme activity; inhibitor; radiometric; 5 µM): 90%
Oc1cccc(-c2nc(N3CCOCC3)c3oc4ncccc4c3n2)c1  remaining activity (enzyme activity; inhibitor; 10 µM): 108%
CCOCCn1cc(C(=O)Nc2ccc(-n3nc(-c4cccnc4)cc3C(F)(F)F)cn2)ccc1=O  remaining binding (cell-free assay; competition with immobilised ligand; 1 µM): 100%
N[C@H]1CCN(c2nccc(-c3cnn4ncccc34)n2)C1  remaining binding (binding; 1 µM): 87%
CC(C)(O)c1cncc(-c2nc3ccc(F)cc3n2C2CC2)c1  remaining binding (cell-free assay; competition with immobilised ligand; 1 µM): 100%
Cc1ccc(C(=O)Nc2ccc(CN3CCN(C)CC3)c(C(F)(F)F)c2)cc1C#Cc1cnc2cccnn12  remaining activity (enzyme activity; inhibitor; 23.5 nM): 84%
